In publication PMC3041204 (Diabetes Care, 2011):

Assays:
[1] = format: in vivo, patients with type 1 diabetes; settings: s.c., arithmetic mean; n = 21 (lispro), n = 16 (RHI); serum insulin RIA
blood glucose = test: Postprandial glycemic response to a standardized liquid test meal; format: in vivo, patients with type 1 diabetes; settings: first 4 h after study drug administration
Procedure, shortened: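 Single-blind crossover in adults with type 1 diabetes. Prandial insulin was withheld >8 h and basal insulin >12 h, and blood glucose was clamped to 100–120 mg/dL with IV glucose or insulin. After a 30-min baseline, staff gave an individually optimized SC abdominal insulin dose with or without hyaluronidase, then a liquid meal.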

[2] = Safety: adverse events, hypoglycemia; format: in vivo, patients with type 1 diabetes; settings: for patients with hypoglycemia (adverse event): generally mild or occasionally moderate, safety population; for number of subjects administered glucose for the treatment of hypoglycemia: intravenous glucose (20%) at investigator's discretion when blood glucose <60 mg/dL or symptoms

Substance	fraction of insulin exposure >2 h after injection [1] [%]	fraction of total insulin exposure within the first hour following injection [1] [%]	total hyperglycemic excursions (area under the curve >140 mg/dL) (blood glucose)	patients with hypoglycemia (adverse event) [2]	number of subjects administered glucose for the treatment of hypoglycemia [2]	patients with mild injection-site erythema ([2]; in vivo)
insulin lispro	22	39	526 min ⋅ mg^−1 ⋅ mL^−1	13 of 22	6 of 21	–
regular human insulin [RHI]	–	–	1,238 min ⋅ mg^−1 ⋅ mL^−1	16 of 21	12 of 21	two
